Laboratory results as given in publication PMC8884033 (Journal of medicinal chemistry, 2021).
pIC50: −log10 of the molar value.

Key:
other kinases = assay: KINOMEScan screen; type: binding; settings: KINOMEScan at 10 μM
recombinant human GALK1 [1] = target: T1, recombinant human GALK1 (Homo sapiens, UniProt P51570); settings: read-out: IC50 against human recombinant GALK1; previously reported lead; cited from earlier work
mouse recombinant GALK1 [2] = target: T2, mouse recombinant GALK1 (Mus musculus, UniProt Q9R0N0); settings: read-out: IC50 against mouse recombinant GALK1; previously reported lead; cited from earlier work
GALK2 = settings: cited from earlier work
[3] = test system: Fibroblasts derived from GALT-deficient patients; settings: primary fibroblast cells from patients with classic galactosemia; cited from earlier work
recombinant human GALK1 [4] = target: T1, recombinant human GALK1; assay: GALK1 biochemical assay; settings: for fold improvement in potency compared to compound 2: ratio of GALK1 IC50 vs 2
[5] = Parallel artificial membrane permeability assay; type: in vitro ADME; settings: pH 7.4
Method in brief: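 Stirred double-sink PAMPA with a lipid/dodecane membrane designed to model GI passive permeability. Donor and acceptor both at pH 7.4. Test compound from 10 mM DMSO stock, diluted to 0.05 mM in pH 7.4 buffer (0.5% DMSO final). Permeation ran 30 min at room temperature with donor stirring. Donor and acceptor concentrations read by UV plate reader.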

mouse recombinant GALK1 [6] = target: T2, mouse recombinant GALK1; assay: GALK1 biochemical assay, mouse enzyme
[7] = test system: Fibroblasts derived from GALT-deficient patients; assay: Cellular Gal-1P accumulation assay after galactose challenge; type: cell-based, human; settings: at 3 μM, patient fibroblasts
Method in brief: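 GALT-deficient patient fibroblasts kept in galactose-free DMEM with 10% FBS. Inhibitor added at set concentrations for 2 to 4 h at 37 °C. Galactose then added to 0.05% for a 4 h challenge. Cells PBS-washed twice and lysed in ice-cold hypotonic buffer (25 mM Tris-HCl pH 7.4, 25 mM NaCl, 0.5 mM EDTA, protease inhibitors). Lysate needle-sheared, then spun 16,000g for 20 min at 4 °C. Gal-1P measured by alkaline phosphatase-coupled method and normalized to protein.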

[8] = Human liver microsome stability; type: in vitro ADME; settings: liver microsomes, pH 7.4
[9] = Mouse pharmacokinetic studies; type: in vivo, CD1 mice
Method in brief: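 Fed CD1 mice, 6–8 weeks old, ~25–30 g. Given single IP (50 mpk), PO (30 mpk) or IV doses as solutions in 5% NMP/25% PEG 300/70% of 15% w/w Kolliphor HS 15 in water (5, 3 and 0.6 mg/mL for IP, PO and IV). Heart-puncture blood taken into heparin-Na from 3 mice per time, 5 min–24 h. Plasma analysed by LC/MS/MS. Once-daily cageside observations.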

[10] = male, CD1, mouse, plasma, iv, 3 mg/kg

T1 sequence (P51570 whole entry): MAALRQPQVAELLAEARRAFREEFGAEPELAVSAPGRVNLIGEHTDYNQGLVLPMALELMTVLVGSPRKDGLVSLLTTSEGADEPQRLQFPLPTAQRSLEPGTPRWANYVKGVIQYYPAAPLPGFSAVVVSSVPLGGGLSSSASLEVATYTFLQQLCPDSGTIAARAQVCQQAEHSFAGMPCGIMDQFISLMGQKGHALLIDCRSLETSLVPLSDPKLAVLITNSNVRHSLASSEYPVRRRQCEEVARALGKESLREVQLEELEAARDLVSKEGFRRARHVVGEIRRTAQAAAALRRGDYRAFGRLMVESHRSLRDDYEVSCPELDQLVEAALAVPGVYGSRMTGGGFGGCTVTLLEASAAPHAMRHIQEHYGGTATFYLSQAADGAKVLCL
T2 sequence (Q9R0N0 whole entry): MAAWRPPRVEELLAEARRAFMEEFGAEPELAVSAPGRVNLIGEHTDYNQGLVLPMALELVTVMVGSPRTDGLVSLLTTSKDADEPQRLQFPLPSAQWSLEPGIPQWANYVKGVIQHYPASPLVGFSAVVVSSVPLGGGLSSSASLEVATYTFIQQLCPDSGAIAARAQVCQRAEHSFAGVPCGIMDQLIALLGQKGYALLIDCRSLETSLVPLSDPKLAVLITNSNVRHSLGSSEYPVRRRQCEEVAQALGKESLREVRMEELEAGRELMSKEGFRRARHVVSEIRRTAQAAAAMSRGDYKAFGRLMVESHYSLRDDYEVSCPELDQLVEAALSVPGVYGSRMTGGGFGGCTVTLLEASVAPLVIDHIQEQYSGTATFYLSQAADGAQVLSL

Compound: O=C1CCCC2=C1C(c1[nH]ncc1Cl)N=C(Nc1nc3ccccc3o1)N2 (centres unmarked) [Compound 1]
- cross-reactivity against other kinases (other kinases): negligible cross-reactivity
- pIC50 (recombinant human GALK1 [1]): 5.11
- pIC50 (mouse recombinant GALK1 [2]): 4.86
- activity against GALK2 (GALK2): inactive
- effect on gal-1P levels [3]: lowered gal-1P levels

Compound: CC1=C(C(=O)Nc2cccc(C(=O)O)c2)C(c2ccccc2Cl)N=C(Nc2nc3ccccc3o2)N1 (centres unmarked) [Compound 15, 3-(2-(Benzo[d]oxazol-2-ylamino)-4-(2-chlorophenyl)-6-methyl-1,4-dihydropyrimidine-5-carboxamido)benzoic Acid]
- fold improvement in potency compared to compound 2 (recombinant human GALK1 [4]): > 5 fold

Compound: CC1=C(C(=O)Nc2ccc(C(=O)O)cc2)C(c2ccccc2Cl)N=C(Nc2nc3ccccc3o2)N1 (centres unmarked) [Compound 16, 4-(2-(Benzo[d]oxazol-2-ylamino)-4-(2-chlorophenyl)-6-methyl-1,4-dihydropyrimidine-5-carboxamido)benzoic Acid]
- fold improvement in potency compared to compound 2 (recombinant human GALK1 [4]): > 5 fold

Compound: CC1=C(C(=O)NCc2ccc(C(=O)O)cc2)C(c2ccccc2Cl)N=C(Nc2nc3ccccc3o2)N1 (centres unmarked) [Compound 25, 4-((2-(Benzo[d]oxazol-2-ylamino)-4-(2-chlorophenyl)-6-methyl-1,4-dihydropyrimidine-5-carboxamido)methyl)benzoic Acid]
- fold better than 24 (recombinant human GALK1 [4]; GALK1 IC50 vs 24): 2 fold

Compound: CC1=C(C(=O)NCc2cn(C)cn2)C(c2ccccc2Cl)N=C(Nc2nc3ccccc3o2)N1 (centres unmarked) [Compound 32, 2-(Benzo[d]oxazol-2-ylamino)-4-(2-chlorophenyl)-6-methyl-N-((1-methyl-1H-imidazol-4-yl)methyl)-1,4-dihydropyrimidine-5-carboxamide]
- fold improvement in potency compared to compound 2 (recombinant human GALK1 [4]): 7–9 fold

Compound: CC1=C(C(=O)NCc2cnn(C)c2)C(c2ccccc2Cl)N=C(Nc2nc3ccccc3o2)N1 (centres unmarked) [Compound 33, 2-(Benzo[d]oxazol-2-ylamino)-4-(2-chlorophenyl)-6-methyl-N-((1-methyl-1H-pyrazol-4-yl)methyl)-1,4-dihydropyrimidine-5-carboxamide]
- fold improvement in potency compared to compound 2 (recombinant human GALK1 [4]): 7–9 fold

Compound: CC1=C(C(=O)Nc2cc(C(=O)O)ccn2)C(c2ccccc2Cl)N=C(Nc2nc3ccccc3o2)N1 (centres unmarked) [Compound 35, 2-(2-(Benzo[d]oxazol-2-ylamino)-4-(2-chlorophenyl)-6-methyl-1,4-dihydropyrimidine-5-carboxamido)isonicotinic Acid]
- fold improvement in potency compared to compound 2 (recombinant human GALK1 [4]): 10 fold

Compound: CC1=C(C(=O)Nc2cc(C(=O)O)ccn2)C(c2ccccc2Cl)N=C(Nc2nc3ccc(F)cc3o2)N1 (centres unmarked) [Compound 38, 2-(4-(2-Chlorophenyl)-2-((6-fluorobenzo[d]oxazol-2-yl)amino)-6-methyl-1,4-dihydropyrimidine-5-carboxamido)isonicotinic Acid]
- biochemical potency against GALK1 (recombinant human GALK1 [4]): submicromolar

Compound: CC1=C(C(=O)Nc2cc(C(=O)O)ccn2)C(c2ccccc2Cl)N=C(Nc2nc3cccc(N)c3o2)N1 (centres unmarked) [Compound 53, 2-(2-((7-Aminobenzo[d]oxazol-2-yl)amino)-4-(2-chlorophenyl)-6-methyl-1,4-dihydropyrimidine-5-carboxamido)isonicotinic Acid]
- biochemical potency against GALK1 (recombinant human GALK1 [4]): submicromolar
- fold potency improvement over 35 (recombinant human GALK1 [4]; ratio of GALK1 IC50 vs 35): 5 fold

Compound: CC1=C(C(=O)NCc2cnn(C)c2)C(c2ccc(C)cc2Cl)N=C(Nc2nc3cccc(N)c3o2)N1 (centres unmarked) [Compound 67, 2-((7-aminobenzo[d]oxazol-2-yl)amino)-4-(2-chloro-4-methylphenyl)-6-methyl-N-((1-methyl-1H-pyrazol-4-yl)methyl)-1,4-dihydropyrimidine-5-carboxamide]
- Papp at 30 min, 0.05 mM ([5]; PAMPA): 315 ×10⁻⁶ cm/s

Compound: CC1=C(C(=O)NCc2cnn(C)c2)C(c2ccc(C)cc2Cl)N=C(Nc2nc3ccc(F)c(N)c3o2)N1 (centres unmarked) [Compound 68, 2-((7-Amino-6-fluorobenzo[d]oxazol-2-yl)amino)-4-(2-chloro-4-methylphenyl)-6-methyl-N-((1-methyl-1H-pyrazol-4-yl)methyl)-1,4-dihydropyrimidine-5-carboxamide]
- mouse GALK1 inhibition (mouse recombinant GALK1 [6]): submicromolar
- gal-1P/protein levels [7]: ~ 50 % of control
- half-life at 1 μM [8]: 47 min
- PAMPA [5]: 485 10^−6 cm/s
- time up to which plasma concentrations stay above 1 μM ([9]; IP, single 50 mg/kg dose): ~ 7 h
- time after which compound levels are below LLQ ([9]; IV, 3 mpk, plasma): 2 h
- clearance at 24 h [9, 10]: 19.9 mL/min/kg
- half-life [9, 10]: ~24 min

Compound: CCn1cc(CNC(=O)C2=C(C)NC(Nc3nc4cccc(N)c4o3)=NC2c2ccc(C)cc2Cl)cn1 (centres unmarked) [Compound 69, 2-((7-Aminobenzo[d]oxazol-2-yl)amino)-4-(2-chloro-4-methylphenyl)-6-methyl-N-((1-ethyl-1H-pyrazol-4-yl)methyl)-1,4-dihydropyrimidine-5-carboxamide]
- PAMPA [5]: 632 10^−6 cm/s

Compound: CCn1cc(CNC(=O)C2=C(C)NC(Nc3nc4ccc(F)c(N)c4o3)=NC2c2ccc(C)cc2Cl)cn1 (centres unmarked) [Compound 70, 2-((7-Amino-6-fluorobenzo[d]oxazol-2-yl)amino)-4-(2-chloro-4-methylphenyl)-N-((1-ethyl-1H-pyrazol-4-yl)methyl)-6-methyl-1,4-dihydropyrimidine-5-carboxamide]
- fold improvement in GALK1 inhibition over 69 (recombinant human GALK1 [4]; 6′-F vs des-fluoro 69): 4 fold
- mouse GALK1 inhibition (mouse recombinant GALK1 [6]): submicromolar
- PAMPA [5]: 410 10^−6 cm/s

Compound: CC1=C(C(=O)NCc2cnn(C)c2)[C@H](c2ccc(C)cc2Cl)N=C(Nc2nc3cccc(N)c3o2)N1 [Compound (R)-67, (R)-2-((7-Aminobenzo[d]oxazol-2-yl)amino)-4-(2-chloro-4-methylphenyl)-6-methyl-N-((1-methyl-1H-pyrazol-4-yl)methyl)-1,4-dihydropyrimidine-5-carboxamide]
- PAMPA [5]: 661 10^−6 cm/s

Compound: CCn1cc(CNC(=O)C2=C(C)NC(Nc3nc4ccc(F)c(N)c4o3)=N[C@H]2c2ccc(C)cc2Cl)cn1 [Compound (R)-70, (R)-2-((7-Amino-6-fluorobenzo[d]oxazol-2-yl)amino)-4-(2-chloro-4-methylphenyl)-N-((1-ethyl-1H-pyrazol-4-yl)methyl)-6-methyl-1,4-dihydropyrimidine-5-carboxamide]
- fold more potent than the (S)-enantiomer (recombinant human GALK1 [4]; (R) vs (S) enantiomer at C4): 18 fold
- mouse GALK1 inhibition (mouse recombinant GALK1 [6]): submicromolar
- PAMPA [5]: 773 10^−6 cm/s

Compound: CCn1cc(CNC(=O)C2=C(C)NC(Nc3nc4ccc(F)c(N)c4o3)=N[C@@H]2c2ccc(C)cc2Cl)cn1 [Compound (S)-70, (S)-2-((7-Amino-6-fluorobenzo[d]oxazol-2-yl)amino)-4-(2-chloro-4-methylphenyl)-N-((1-ethyl-1H-pyrazol-4-yl)methyl)-6-methyl-1,4-dihydropyrimidine-5-carboxamide]
- PAMPA [5]: 407 10^−6 cm/s
